Measurements from ChEMBL document CHEMBL5303300, “EUbOPEN Chemogenomics Library - Multiplex” (2023).
Where “and” joins values, the source holds several entries; their conditions need not be identical. Equal entries are not always repeated.

Tested on: U2OS
Assay: Multiplex assay against U2OS
Type: toxicity, cell-based
Conditions: human, number of replicates 2
How it was run: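 Cells were classed with CellPathfinder machine-learning gating, first as Hoechst high-intensity objects or normal cells, then (normal cells) as healthy, pyknosed or fragmented nuclei, and finally (pyknosed cells) as mitotic or apoptotic. Staining of live cells at seeding used Hoechst33342, BioTracker Green Microtubule Cytoskeleton Dye, MitoTracker Red and Annexin V Alexa Fluor 680, with imaging on a CQ1 microscope at 37°C and 5% CO2 after compound addition. Tubulin, mitochondrial-mass and membrane-permeability phenotypes are per cents of healthy-nucleus cells.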

[1] = 12 h, 1 µM, compound concentration 1 uM
[2] = 12 h, 10 µM, compound concentration 10 uM
[3] = 24 h, 1 µM, compound concentration 1 uM
[4] = 24 h, 10 µM, compound concentration 10 uM
[5] = 48 h, 1 µM, compound concentration 1 uM
[6] = 48 h, 10 µM, compound concentration 10 uM

Which “Population Apoptotic (%)” value [1] does the source give for COc1cc(OC)cc(C(=O)NNC(=O)Nc2cccc3ccccc23)c1 here?
Its value is 66% and 60%.

And the “Population Healthy Nuclei (%)” value [1]?
Its value is 65% and 85%.

What about the “Population Hoechst High Intensity Objects (%)” value [1] of the same compound?
Its value is 0%.

And the “Population Membrane Permeable-Phenotype (%)” value [1]?
Its value is 7% and 3%.

What about the “Population Mitochondria Different-Phenotype (%)” value [1] of the same compound?
Its value is 0%.

What about the “Population Mitotic Cells (%)” value [1] of the same compound?
Its value is 33% and 39%.

What about the “Population Normal (%)” value [1] of the same compound?
The value was 100%.

What about the “Population Pyknosed Nuclei (%)” value [1] of the same compound?
The value was 15% and 11%.

And the “Population Tubulin-Different-Phenotype (%)” value [1]?
Its value is 53% and 88%.

What about the “Population Healthy Nuclei (%)” value [2] of the same compound?
The value was 80% and 64%.

What about the “Population Hoechst High Intensity Objects (%)” value [2] of the same compound?
Its value is 0%.

And the “Population Membrane Permeable-Phenotype (%)” value [2]?
Its value is 0% and 5%.

What about the “Population Mitochondria Different-Phenotype (%)” value [2] of the same compound?
Its value is 0%.

What about the “Population Mitotic Cells (%)” value [2] of the same compound?
Its value is 57% and 90%.

And the “Population Normal (%)” value [2]?
The value was 100%.

And the “Population Pyknosed Nuclei (%)” value [2]?
The value was 15% and 19%.

What about the “Population Tubulin-Different-Phenotype (%)” value [2] of the same compound?
The value was 71% and 38%.

What about the “Population Apoptotic (%)” value [3] of the same compound?
Its value is 51% and 100%.

And the “Population Fragmented Nuclei (%)” value [3]?
Its value is 4% and 12%.

And the “Population Healthy Nuclei (%)” value [3]?
The value was 83% and 79%.

What about the “Population Hoechst High Intensity Objects (%)” value [3] of the same compound?
The value was 0%.

What about the “Population Membrane Permeable-Phenotype (%)” value [3] of the same compound?
Its value is 2% and 0%.

What about the “Population Mitochondria Different-Phenotype (%)” value [3] of the same compound?
The value was 0%.

What about the “Population Normal (%)” value [3] of the same compound?
Its value is 99% and 100%.

What about the “Population Pyknosed Nuclei (%)” value [3] of the same compound?
The value was 11% and 8%.

And the “Population Tubulin-Different-Phenotype (%)” value [3]?
Its value is 89% and 36%.

What about the “Population Apoptotic (%)” value [4] of the same compound?
Its value is 34% and 30%.

And the “Population Fragmented Nuclei (%)” value [4]?
Its value is 5% and 6%.

And the “Population Healthy Nuclei (%)” value [4]?
The value was 83% and 73%.

What about the “Population Hoechst High Intensity Objects (%)” value [4] of the same compound?
Its value is 0%.

What about the “Population Membrane Permeable-Phenotype (%)” value [4] of the same compound?
The value was 0% and 4%.

And the “Population Mitochondria Different-Phenotype (%)” value [4]?
The value was 0% and 4%.

What about the “Population Mitotic Cells (%)” value [4] of the same compound?
The value was 65% and 69%.

What about the “Population Normal (%)” value [4] of the same compound?
Its value is 100%.

What about the “Population Pyknosed Nuclei (%)” value [4] of the same compound?
Its value is 11% and 20%.

And the “Population Tubulin-Different-Phenotype (%)” value [4]?
The value was 81% and 50%.

What about the “Population Apoptotic (%)” value [5] of the same compound?
Its value is 64% and 50%.

What about the “Population Fragmented Nuclei (%)” value [5] of the same compound?
Its value is 3% and 6%.

And the “Population Healthy Nuclei (%)” value [5]?
The value was 88% and 85%.

And the “Population Hoechst High Intensity Objects (%)” value [5]?
The value was 0%.

And the “Population Membrane Permeable-Phenotype (%)” value [5]?
The value was 0% and 4%.

What about the “Population Mitochondria Different-Phenotype (%)” value [5] of the same compound?
The value was 0% and 4%.

What about the “Population Mitotic Cells (%)” value [5] of the same compound?
The value was 35% and 50%.

And the “Population Normal (%)” value [5]?
Its value is 100%.

And the “Population Pyknosed Nuclei (%)” value [5]?
The value was 7% and 8%.

What about the “Population Tubulin-Different-Phenotype (%)” value [5] of the same compound?
Its value is 92% and 47%.

And the “Population Apoptotic (%)” value [6]?
Its value is 60% and 63%.

What about the “Population Fragmented Nuclei (%)” value [6] of the same compound?
Its value is 5% and 2%.

What about the “Population Healthy Nuclei (%)” value [6] of the same compound?
Its value is 68% and 90%.

And the “Population Hoechst High Intensity Objects (%)” value [6]?
The value was 2% and 0%.

And the “Population Membrane Permeable-Phenotype (%)” value [6]?
Its value is 3% and 1%.

And the “Population Mitochondria Different-Phenotype (%)” value [6]?
Its value is 4% and 0%.

And the “Population Mitotic Cells (%)” value [6]?
Its value is 39% and 36%.

What about the “Population Normal (%)” value [6] of the same compound?
Its value is 97% and 100%.

What about the “Population Tubulin-Different-Phenotype (%)” value [6] of the same compound?
Its value is 52% and 84%.

How did the “Population Apoptotic (%)” value [1] turn out when Cc1cccc(S(=O)(=O)N(C)[C@H](C)CCN2CCC(C)CC2)c1.Cl was run?
The value was 72% and 100%.

And the “Population Fragmented Nuclei (%)” value [1]?
The value was 5% and 14%.

And the “Population Healthy Nuclei (%)” value [1]?
The value was 84% and 82%.

And the “Population Hoechst High Intensity Objects (%)” value [1]?
Its value is 0%.

What about the “Population Membrane Permeable-Phenotype (%)” value [1] of the same compound?
The value was 0%.

And the “Population Mitochondria Different-Phenotype (%)” value [1]?
The value was 0%.

What about the “Population Normal (%)” value [1] of the same compound?
The value was 100%.

What about the “Population Pyknosed Nuclei (%)” value [1] of the same compound?
Its value is 10% and 2%.

What about the “Population Apoptotic (%)” value [2] of the same compound?
Its value is 50%.

What about the “Population Healthy Nuclei (%)” value [2] of the same compound?
The value was 53% and 89%.

And the “Population Hoechst High Intensity Objects (%)” value [2]?
Its value is 0%.

And the “Population Membrane Permeable-Phenotype (%)” value [2]?
Its value is 0%.

What about the “Population Mitochondria Different-Phenotype (%)” value [2] of the same compound?
Its value is 0% and 1%.

What about the “Population Mitotic Cells (%)” value [2] of the same compound?
Its value is 50%.

What about the “Population Normal (%)” value [2] of the same compound?
The value was 100%.

What about the “Population Tubulin-Different-Phenotype (%)” value [2] of the same compound?
The value was 42% and 46%.

And the “Population Apoptotic (%)” value [3]?
The value was 41% and 14%.

What about the “Population Fragmented Nuclei (%)” value [3] of the same compound?
Its value is 4% and 10%.

And the “Population Healthy Nuclei (%)” value [3]?
Its value is 83% and 71%.

What about the “Population Hoechst High Intensity Objects (%)” value [3] of the same compound?
Its value is 0%.

And the “Population Membrane Permeable-Phenotype (%)” value [3]?
Its value is 1% and 0%.

What about the “Population Mitochondria Different-Phenotype (%)” value [3] of the same compound?
The value was 0%.

And the “Population Mitotic Cells (%)” value [3]?
Its value is 58% and 85%.

What about the “Population Normal (%)” value [3] of the same compound?
Its value is 100%.

What about the “Population Pyknosed Nuclei (%)” value [3] of the same compound?
The value was 11% and 17%.

And the “Population Apoptotic (%)” value [4]?
Its value is 80% and 54%.

And the “Population Healthy Nuclei (%)” value [4]?
The value was 54% and 91%.

What about the “Population Hoechst High Intensity Objects (%)” value [4] of the same compound?
The value was 0%.

What about the “Population Membrane Permeable-Phenotype (%)” value [4] of the same compound?
The value was 0% and 2%.

And the “Population Mitochondria Different-Phenotype (%)” value [4]?
Its value is 0% and 1%.

And the “Population Mitotic Cells (%)” value [4]?
Its value is 20% and 45%.

What about the “Population Normal (%)” value [4] of the same compound?
Its value is 100%.

And the “Population Tubulin-Different-Phenotype (%)” value [4]?
The value was 58% and 56%.

And the “Population Apoptotic (%)” value [5]?
Its value is 59% and 46%.

What about the “Population Fragmented Nuclei (%)” value [5] of the same compound?
The value was 2% and 12%.

And the “Population Healthy Nuclei (%)” value [5]?
The value was 89% and 68%.

And the “Population Hoechst High Intensity Objects (%)” value [5]?
The value was 0%.

What about the “Population Membrane Permeable-Phenotype (%)” value [5] of the same compound?
Its value is 2% and 0%.

What about the “Population Mitochondria Different-Phenotype (%)” value [5] of the same compound?
The value was 0%.

And the “Population Mitotic Cells (%)” value [5]?
Its value is 40% and 53%.

What about the “Population Normal (%)” value [5] of the same compound?
Its value is 100%.

And the “Population Pyknosed Nuclei (%)” value [5]?
Its value is 8% and 18%.

What about the “Population Tubulin-Different-Phenotype (%)” value [5] of the same compound?
The value was 86% and 42%.

What about the “Population Apoptotic (%)” value [6] of the same compound?
The value was 30% and 62%.

And the “Population Healthy Nuclei (%)” value [6]?
Its value is 92% and 51%.

And the “Population Hoechst High Intensity Objects (%)” value [6]?
Its value is 0%.

And the “Population Mitochondria Different-Phenotype (%)” value [6]?
Its value is 0%.

And the “Population Mitotic Cells (%)” value [6]?
The value was 69% and 37%.

What about the “Population Normal (%)” value [6] of the same compound?
Its value is 99% and 100%.

And the “Population Tubulin-Different-Phenotype (%)” value [6]?
The value was 62% and 46%.
